Our source for the Activity and Kd values is ChEMBL document CHEMBL3393022, “Ligand-induced conformational change of Plasmodium falciparum AMA1 detected using 19F NMR” (J Med Chem, 2014).

The source made the active and inactive calls. The rule behind the calls is not given here. Residues, ends and D or L forms follow the SMILES beside them.

Assay [1] addresses T1, Apical membrane antigen 1 (Plasmodium falciparum (isolate 3D7)) (UniProt Q7KQK5).
T1 sequence (whole entry): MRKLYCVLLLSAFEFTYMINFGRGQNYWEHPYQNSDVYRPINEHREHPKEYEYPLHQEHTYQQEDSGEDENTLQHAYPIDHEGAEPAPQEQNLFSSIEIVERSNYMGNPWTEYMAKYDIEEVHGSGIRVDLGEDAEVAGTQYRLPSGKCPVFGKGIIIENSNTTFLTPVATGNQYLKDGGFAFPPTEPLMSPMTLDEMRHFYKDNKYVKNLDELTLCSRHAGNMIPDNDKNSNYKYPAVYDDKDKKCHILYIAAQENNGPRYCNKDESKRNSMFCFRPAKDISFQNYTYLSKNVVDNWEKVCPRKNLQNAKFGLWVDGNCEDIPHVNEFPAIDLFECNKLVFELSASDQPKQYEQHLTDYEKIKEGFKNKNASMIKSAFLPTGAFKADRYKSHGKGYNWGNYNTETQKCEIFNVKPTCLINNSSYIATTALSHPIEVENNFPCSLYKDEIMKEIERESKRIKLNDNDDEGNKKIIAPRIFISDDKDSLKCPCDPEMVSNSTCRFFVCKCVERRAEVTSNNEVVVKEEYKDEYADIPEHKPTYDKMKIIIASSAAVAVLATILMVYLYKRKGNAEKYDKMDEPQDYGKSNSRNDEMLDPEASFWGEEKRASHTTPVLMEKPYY
The assay is described as follows: Binding affinity to Plasmodium falciparum 3D7 5F-Trp-tagged AMA1 assessed as downfield shifts of W110 peak by 19F-NMR spectroscopy in presence of R1/RON2L.

The target in assay [2] is T1, Apical membrane antigen 1 (Plasmodium falciparum (isolate 3D7)). The assay is described as follows: Binding affinity to Plasmodium falciparum 3D7 5F-Trp-tagged AMA1 F367W mutant assessed as decrease in the W367 line width at 1 and 3 mM by 19F-NMR spectroscopy in presence of R1/RON2L. In outline:
(§1)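 5F-Trp-labelled 3D7 PfAMA1(108–434) F367W from E. coli BL21(DE3), induced with 1 mM IPTG for 3 h after glyphosate/Phe/Tyr/5F-Trp, refolded and purified into 20 mM phosphate pH 7.4. Small-molecule ligands were added from 100 mM stocks in H2O, ethanol or DMSO to 1 and 3 mM. 19F spectra: 2K scans, 8K complex points, 150 ppm sweep width, under 40 min, compared with free protein.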

In assay [3] the target is Apical membrane antigen 1 (Plasmodium falciparum (isolate 3D7), UniProt Q7KQK5, F367W). The assay is described as follows: Binding affinity to Plasmodium falciparum 3D7 AMA1 F367W mutant expressed in Escherichia coli BL21(DE3) at 1 and 3 mM by SPR analysis. On the technique in general: SPR reads the build-up and loss of mass on a sensor chip optically.
The target of assay [4] is Apical membrane antigen 1 (Plasmodium falciparum (isolate 3D7), UniProt Q7KQK5). The assay is described as follows: Binding affinity to Plasmodium falciparum 3D7 AMA1 373W insertion mutant expressed in Escherichia coli BL21(DE3) by SPR analysis. Put shortly: (§2)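 SPR at 25 °C in PBS–0.1% Tween, flow 30 μL/min, with AMA1 immobilised on a GLC chip. Peptides were injected for 8 min at 50–3.125 nM, with 800 s dissociation. A lane without AMA1 and buffer or DMSO signals were subtracted. Regeneration used 0.85% phosphoric acid.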

The target in assay [5] is T2, Apical membrane antigen 1 (Plasmodium falciparum (isolate 3D7), UniProt Q7KQK5).
T2 sequence (Q7KQK5 whole entry): T1 sequence (whole entry)
The assay is described as follows: Binding affinity to Plasmodium falciparum 3D7 AMA1 (108 to 434) expressed in Escherichia coli BL21(DE3) by SPR analysis. Put shortly:
as §2

Assay [6] addresses T1, Apical membrane antigen 1 (Plasmodium falciparum (isolate 3D7)). The assay is described as follows: Binding affinity to Plasmodium falciparum 3D7 5F-Trp-tagged AMA1 F367W mutant at 1 and 3 mM by 19F-NMR spectroscopy in presence of R1/RON2L. In outline: as §1

What is called Kd is the free concentration of one partner at which half of the binding sites on the other are occupied at equilibrium, for simple one-to-one binding. Low readings indicate higher affinity, high ones lower affinity.

As to `Cc1nc(N)sc1-c1ccc(N)cc1`, the Activity entry in assay [1] and in assay [2] was “Dose-dependent effect” throughout.

Take H-VFAEFLPLFSKFGSRMHILK-OH: the Kd in assay [3] was 0.02 µM; in assay [4], 0.05 µM; in assay [5], 0.023 µM. In assay [1], the result was Active.

For the molecule `CC[C@H](C)[C@H](NC(=O)[C@H](CCC(N)=O)NC(=O)[C@H](CCC(N)=O)NC(=O)[C@@H]1CCCN1C(=O)[C@@H]1CCCN1C(=O)[C@H](CO)NC(=O)[C@H](CCSC)NC(=O)[C@H](CCCNC(=N)N)NC(=O)[C@@H](NC(=O)[C@@H](NC(=O)[C@H](Cc1ccccc1)NC(=O)[C@@H](N)CS)[C@@H](C)O)[C@@H](C)O)C(=O)N[C@@H](CS)C(=O)O` (H-CFTTRMSPPQQIC-OH), the outcome in assay [1] was Active. Besides, in assay [5], the dissociation constant (Kd) amounted to 40 µM.

`Nc1ccc2nc(N3CCCCC3)[nH]c2c1`: the Activity result in assay [1] is “Dose-dependent effect”. Also, the outcome in assay [6] was Active. Further, the result in assay [2] was inactive.

For the molecule `Nc1cc(N)cc(-c2nc3ccccc3[nH]2)c1`, the result in assay [1] and in assay [6] was Active. In addition, the outcome in assay [2] was inactive.
